Among the data in ChEMBL document CHEMBL1133522, “Chiral resolution, pharmacological characterization, and receptor docking of the noncompetitive mGlu1 receptor antagonist (+/-)-2-hydroxyimino- 1a, 2-dihydro-1H-7-oxacyclopropa[b]naphthalene-7a-carboxylic acid ethyl ester” (J Med Chem, 2000) are IC50 and inhibition values, retold here.

Molecules are shown by their SMILES.

Test [1] has as its target T1, Metabotropic glutamate receptor 1 (Homo sapiens, UniProt Q13255). Kind of test: Inhibition of Quisqualate-Induced PI Hydrolysis measured in CHO Metabotropic glutamate receptor 1 Expressing Cells. Format: functional. An outline of the steps:
(§1)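 Human mGlu1b receptor, cloned and stably expressed in CHO cells. Inhibition of quisqualate-stimulated phosphoinositol hydrolysis. Each data point is a triplicate measurement from at least three independent experiments, given as mean ± SEM. Four-parameter logistic fit of concentration–response curves gives IC50 with 95% confidence intervals. Highest concentration tested was 30 µM, or 100 µM where solubility allowed.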
Target sequence in this assay (Q13255 whole entry): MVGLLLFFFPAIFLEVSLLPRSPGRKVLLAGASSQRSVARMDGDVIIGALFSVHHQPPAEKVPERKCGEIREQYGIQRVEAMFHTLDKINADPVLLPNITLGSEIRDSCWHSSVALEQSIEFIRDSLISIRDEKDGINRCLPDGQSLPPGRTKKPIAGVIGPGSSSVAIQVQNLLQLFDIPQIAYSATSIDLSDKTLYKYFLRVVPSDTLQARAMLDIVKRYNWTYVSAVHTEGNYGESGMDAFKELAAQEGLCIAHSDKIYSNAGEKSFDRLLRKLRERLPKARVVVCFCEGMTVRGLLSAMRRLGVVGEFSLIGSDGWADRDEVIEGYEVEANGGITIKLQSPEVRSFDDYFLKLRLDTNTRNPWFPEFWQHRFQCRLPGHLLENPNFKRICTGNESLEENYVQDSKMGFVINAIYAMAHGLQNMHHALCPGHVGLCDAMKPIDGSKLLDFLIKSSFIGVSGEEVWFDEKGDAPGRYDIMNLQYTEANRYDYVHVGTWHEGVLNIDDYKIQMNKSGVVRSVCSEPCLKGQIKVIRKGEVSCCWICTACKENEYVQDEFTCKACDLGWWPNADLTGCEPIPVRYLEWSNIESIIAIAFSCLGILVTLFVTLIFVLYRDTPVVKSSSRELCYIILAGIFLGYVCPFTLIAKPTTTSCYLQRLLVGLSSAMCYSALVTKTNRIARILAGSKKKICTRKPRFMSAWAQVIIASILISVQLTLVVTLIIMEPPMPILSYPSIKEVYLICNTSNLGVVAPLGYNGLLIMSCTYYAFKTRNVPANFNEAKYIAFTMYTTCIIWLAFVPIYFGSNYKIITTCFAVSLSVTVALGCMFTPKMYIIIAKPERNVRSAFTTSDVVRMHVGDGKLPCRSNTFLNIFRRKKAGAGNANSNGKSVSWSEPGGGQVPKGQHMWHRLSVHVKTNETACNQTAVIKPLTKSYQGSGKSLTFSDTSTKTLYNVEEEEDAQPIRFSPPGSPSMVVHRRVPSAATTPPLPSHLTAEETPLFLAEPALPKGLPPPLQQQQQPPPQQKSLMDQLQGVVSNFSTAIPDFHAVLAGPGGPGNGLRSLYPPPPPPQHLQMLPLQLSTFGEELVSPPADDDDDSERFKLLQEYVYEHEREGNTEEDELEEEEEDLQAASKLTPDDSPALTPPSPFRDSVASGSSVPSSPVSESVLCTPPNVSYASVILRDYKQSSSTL

The target in test [2] is T1, Metabotropic glutamate receptor 1. The following applies: CHO; 100 uM.
Target sequence in this assay (Q13255 19-1194 limits assumed): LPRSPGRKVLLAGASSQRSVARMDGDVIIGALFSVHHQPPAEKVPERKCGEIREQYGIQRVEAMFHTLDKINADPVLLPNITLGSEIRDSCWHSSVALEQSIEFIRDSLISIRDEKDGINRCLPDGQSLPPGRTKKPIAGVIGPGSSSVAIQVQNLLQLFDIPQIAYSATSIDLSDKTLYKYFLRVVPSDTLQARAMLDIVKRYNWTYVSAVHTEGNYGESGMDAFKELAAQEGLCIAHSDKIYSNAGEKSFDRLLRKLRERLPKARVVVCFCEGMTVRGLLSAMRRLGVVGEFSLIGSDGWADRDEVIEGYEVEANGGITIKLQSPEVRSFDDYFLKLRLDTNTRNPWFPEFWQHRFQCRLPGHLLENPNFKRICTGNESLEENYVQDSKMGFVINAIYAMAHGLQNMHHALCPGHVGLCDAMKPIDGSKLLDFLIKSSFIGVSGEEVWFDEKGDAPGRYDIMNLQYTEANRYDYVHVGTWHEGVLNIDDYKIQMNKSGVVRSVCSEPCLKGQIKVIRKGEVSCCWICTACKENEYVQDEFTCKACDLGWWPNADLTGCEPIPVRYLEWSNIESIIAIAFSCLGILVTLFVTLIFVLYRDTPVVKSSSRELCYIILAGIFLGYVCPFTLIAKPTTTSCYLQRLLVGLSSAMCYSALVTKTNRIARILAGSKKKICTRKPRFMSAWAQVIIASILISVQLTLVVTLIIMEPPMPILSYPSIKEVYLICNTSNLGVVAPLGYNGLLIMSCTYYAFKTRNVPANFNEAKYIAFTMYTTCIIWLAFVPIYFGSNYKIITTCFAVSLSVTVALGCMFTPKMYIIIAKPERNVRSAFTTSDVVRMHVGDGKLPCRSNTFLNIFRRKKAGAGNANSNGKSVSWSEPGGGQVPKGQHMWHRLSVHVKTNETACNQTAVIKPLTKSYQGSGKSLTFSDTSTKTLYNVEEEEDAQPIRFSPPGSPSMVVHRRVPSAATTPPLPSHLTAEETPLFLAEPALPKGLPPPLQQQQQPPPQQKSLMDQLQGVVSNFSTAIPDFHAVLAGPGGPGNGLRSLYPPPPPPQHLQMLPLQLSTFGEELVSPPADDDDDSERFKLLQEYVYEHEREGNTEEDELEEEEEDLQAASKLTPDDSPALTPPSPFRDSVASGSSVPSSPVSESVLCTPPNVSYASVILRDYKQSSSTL
For test [3] the target is unchanged. Kind of test: Inhibition of Quisqualate-Induced PI Hydrolysis measured in CHO Metabotropic glutamate receptor 1 Expressing Cells at a concentration of 30 uM; ne means No effect. Format: functional. An outline of the steps:
as §1
Target sequence in this assay (Q13255 whole entry): as the sequence (Q13255 whole entry) above

Turning to `CCOC(=O)[C@]12C[C@H]1/C(=N\O)c1ccccc1O2`, the IC50 – broadly, the concentration at which inhibition is half-maximal – in test [1] came out at 1500 nM.

Take `COC(=O)[C@H](Cc1ccccc1)NC(=O)[C@]12C[C@H]1/C(=N\O)c1ccccc1O2`: the IC50 in test [1] worked out at 430 nM. As for `CCOC(=O)C12CC1/C(=N\O)c1ccccc1O2` (racemic), in test [1], half-maximal inhibition (IC50) was put at 3400 nM. Take `CCOC(=O)[C@@]12CC1/C(=N\O)c1ccccc1O2` (stereo partly drawn): in test [2], the inhibition (in general, the relative decrease from the control value, in per cent) was 53%. The half-maximal inhibitory concentration (IC50) result in test [3] is recorded as “Not Active”. With `COC(=O)[C@@H](Cc1ccccc1)NC(=O)[C@@]12C[C@@H]1/C(=N\O)c1ccccc1O2`, in test [3], the IC50 entry is recorded as “Not Active”. With `COC(=O)[C@H](Cc1ccccc1)NC(=O)C12CC1/C(=N\O)c1ccccc1O2` (mixture of isomers), the concentration for half-maximal inhibition (IC50) in test [1] was 1200 nM. Same read-out and setting: the same measure for `COC(=O)[C@@H](Cc1ccccc1)NC(=O)C12CC1/C(=N\O)c1ccccc1O2` (mixture of isomers): 1400 nM.
